Screening results: PubChem, Johns Hopkins Ion Channel Center
Most compounds without a hit are left out; they make up all but 3.5% or so of the library.
MrgX1 PAM: human MrgX1 positive allosteric modulation, primary screen; MrgX1-HEK293, Fluo-4 calcium flux, FDSS; hits give high values; B-score at 10 µM; AID 588675; 0.63% of 310,000 active;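 active = plate-corrected calcium response at least 3 library SD above typical, normal starting fluorescence, not activating the receptor alone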;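 note: compound read alongside a low EC10 to EC30 dose of BAM8-22 agonist; peak minus trough fluorescence over baseline measured at the second addition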
Target sequence (Q96LB2 whole entry, looked up): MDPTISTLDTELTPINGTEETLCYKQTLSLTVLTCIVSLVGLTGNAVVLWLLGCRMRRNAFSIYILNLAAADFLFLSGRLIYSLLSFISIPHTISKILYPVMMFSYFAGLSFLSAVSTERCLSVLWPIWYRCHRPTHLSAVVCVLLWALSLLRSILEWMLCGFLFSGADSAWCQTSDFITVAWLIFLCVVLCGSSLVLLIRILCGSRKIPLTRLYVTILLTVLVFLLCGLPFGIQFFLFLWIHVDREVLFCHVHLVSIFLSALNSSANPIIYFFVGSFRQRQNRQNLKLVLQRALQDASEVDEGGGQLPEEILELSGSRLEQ
MrgX1 ag: agonists of human MrgX1 receptor | Q96LB2 | MrgX1-HEK293 cells, Fluo-4 calcium fluorescence, agonist mode; hits give high values | B-score at 10 µM | 0.44% of 310,000 active | AID 588627;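 active = calcium response B-score plate-corrected fluorescence ratio at least 3 library SD, with starting fluorescence B-score inside 5 SD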
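Assay system: MrgX1-expressing HEK293 cells / Amount: fifteen thousand cells per well / Doses: test compound in the initial addition of three / Timing: cells plated overnight, dye loaded 0.5 h 37 °C, 0.5 h room temperature / Technique: kinetic calcium dye fluorescence, Fluo-4 NW / Control set: positive and negative controls per plate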
RGS4 block: inhibitors of human RGS4. P49798. HEK293 M3R/RGS4 inducible, Fluo-4 calcium flux; hits give high values; triggered by carbachol at its EC20. B-score at 10 µM. 0.45% of 310,000 active;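 active = B-score, a plate-corrected calcium signal, over three deviations above library mean, with baseline fluorescence within five deviations of library mean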;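 note: RGS4 expression induced by doxycycline in cells with stable M3 receptor; B-score is computed from the integrated fluorescence ratio over baseline after carbachol; higher B-score means a larger calcium signal and so more RGS4 inhibition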
Target sequence (P49798 whole entry, looked up): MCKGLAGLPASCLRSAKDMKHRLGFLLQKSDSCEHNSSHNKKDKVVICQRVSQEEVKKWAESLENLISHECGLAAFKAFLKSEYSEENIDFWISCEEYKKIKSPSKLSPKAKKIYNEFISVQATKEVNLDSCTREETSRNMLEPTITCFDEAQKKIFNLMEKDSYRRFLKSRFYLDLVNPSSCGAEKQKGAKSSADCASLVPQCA
MrgX1 antagonist: blocks BAM8-22 activation of human MrgX1 receptor. Q96LB2. 1.3% of 310,000 active. B-score at 10 µM. MRGX1-HEK293 calcium flux, Fluo-4, BAM8-22 antagonism; hits give low values;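 active = calcium-response B-score plate-corrected more than 3 library SD below zero, starting fluorescence within 5 deviations, no agonist response on first addition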;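 note: peak minus trough fluorescence over baseline after final BAM8-22 challenge near maximal dose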
RGS4 act: potentiators or activators of RGS4; HEK293 M3R/inducible RGS4, carbachol calcium flux Fluo4; hits give low values; B-score at 10 µM; 0.92% of 310,000 active;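 active = B-score of the integrated calcium signal more than 4 SD below the library mean, with starting fluorescence not abnormally high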;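 note: negative B-score means reduced calcium response which marks RGS4 activation or potentiation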
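Material: Inducible-RGS4 HEK293 cells carrying M3 receptor; also added: carbachol at ECmax as muscarinic agonist stimulus; incubation: compound preincubation 20 min at room temperature before agonist; signal: Fluo4-AM (2 µM) calcium-flux fluorescence, kinetic read; measure: integrated calcium ratio converted to B score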
RGS4 act valid: confirmation of RGS4 activators. HEK293 M3R/RGS4 inducible, carbachol calcium flux Fluo4. shares compounds with RGS4 act. inhibition, % at 10 µM. 89% of 1,100 active. AID 602282;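 active = inhibition above 3 SD of the buffer control wells, cut at about 41% in these data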;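 note: signal is the integrated peak-minus-minimum Fluo4 fluorescence over baseline ratio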
RGS4 act ctr: counter-screen for RGS4 activators: effect in non-induced cells; 82% of 1,100 active; HEK293 M3R non-induced RGS4, Fluo4 calcium flux; after carbachol challenge at its EC90; inhibition, % at 10 µM; shares compounds with RGS4 act; AID 602283;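 active = inhibition exceeding 3 SD of buffer-only control wells, cut at about 26% in these data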;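 note: percent drop in integrated peak-minus-baseline over baseline Fluo4 ratio after carbachol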
* = called active by the depositor; i = inactive; . = no result given.

SMILES	MrgX1 PAM	MrgX1 ag	RGS4 block	MrgX1 antagonist	RGS4 act	RGS4 act valid	RGS4 act ctr
O=C1Nc2cc(C(=O)N3CCOCC3)ccc2S/C1=C\c1ccccc1	i	i	i	i	i	.	.
N#Cc1cccc(C#N)c1Oc1ccc(S(=O)(=O)Nc2ccc(Cl)cc2)cc1	i	i	i	i	i	.	.
COc1ccc(CCNC(=O)CC2SC(=NCCc3ccccc3)NC2=O)cc1OC (centres undefined)	i	i	i	i	i	.	.
Cc1ccc(NC(=O)c2cc(-c3cccs3)nc3ccccc23)nc1	i	i	i	i	-7.9*	78*	0
COc1ccccc1C(=O)NNC(=O)c1ccc(F)cc1	i	i	i	i	i	.	.
CCCN1C=CC(=C/C=C(\C#N)C(=O)OCC)C=C1	i	i	i	i	i	.	.
CCCN1C(=O)/C(=C/c2c(N3CCNC(=O)C3CC(=O)OCC)nc3c(C)cccn3c2=O)SC1=S (centres undefined)	i	i	i	i	i	.	.
CCOC(=O)c1sc(N)nc1C(C)(C)C	i	i	i	i	i	.	.
CC(C)Nc1nc(NC(C)C)nc(N(C#N)CCOc2ccc(Cl)cc2Cl)n1	i	i	i	i	-7.8*	63*	84*
COc1ccccc1OCC(=O)Nc1cc(Cl)ccc1Oc1ccccc1	i	i	i	i	-9.1*	0	0
Cc1ccc(/C=N/NC(=O)Cn2nnc(N)n2)o1	i	i	i	i	i	.	.
COc1ccc(C(=O)NCC(=O)OCc2ccc(F)cc2)cc1	i	i	i	i	i	.	.
O=C(Nc1ccc(Cl)c(S(=O)(=O)N2CCOCC2)c1)c1ccc(OCC2CCCO2)cc1 (centres undefined)	i	i	i	-11*	-11*	94*	79*
O=C(Nc1ccc(C(=O)O)cc1)/C(=C\c1cccc([N+](=O)[O-])c1)NC(=O)c1ccc(Br)o1	i	i	i	i	i	.	.
CCOC(=O)c1cc(-c2ccccc2)nc2nc(N(CC)CC)sc12	i	i	i	i	-9*	88*	76*
CCn1cc(/C=C/C(=O)Nc2c(C)nn(Cc3ccccc3)c2C)cn1	i	i	i	i	i	.	.
CCOc1cnc(-c2c(-c3c(Cl)cccc3Cl)noc2C)o1	i	i	i	i	-8.5*	90*	61*
O=C1N/C(=N/S(=O)(=O)c2ccccc2)S/C1=C/c1cccnc1	i	i	i	i	i	.	.
COC(=O)c1ccc(-c2noc(CN3CCCCC3c3nccn3C)n2)cc1 (centres undefined)	i	i	i	i	-10*	91*	68*
COc1ccc(NC(=O)c2ccc3ccccc3n2)cc1S(=O)(=O)N1CCCCC1	i	i	i	i	-8.6*	92*	49*
O=C(c1cccs1)N1CCCC(c2nc3c(nnn3Cc3c(Cl)cccc3Cl)c(=O)[nH]2)C1 (centres undefined)	i	i	i	i	-8.3*	52*	84*
COc1ccc(N(C)S(=O)(=O)c2c(C)[nH]c(=O)[nH]c2=O)cc1	i	i	i	i	-8.1*	0	0
CCCCNc1c(-c2ccc(OC)c(Sc3ccc(OC)cc3)c2)nc2ccccn12	i	i	i	i	-11*	91*	71*
c1coc(-c2nnc(-c3ccco3)nn2)c1	i	i	i	i	i	.	.
CCOCCN1CCN(c2c(CC)c(C)nc3cc(-c4cc(OC)cc(OC)c4)nn23)CC1	i	i	i	i	-7.7*	58*	31*
SMILES	MrgX1 PAM	MrgX1 ag	RGS4 block	MrgX1 antagonist	RGS4 act	RGS4 act valid	RGS4 act ctr
CCN(CC1CCCN(CCc2cccc(F)c2)C1)C(=O)c1cc2ccccc2o1 (centres undefined)	i	i	i	i	-7.7*	78*	30*
CS(=O)(=O)N1N=C(c2ccccc2)CC1c1ccc2nccnc2c1 (centres undefined)	i	i	i	i	i	.	.
O=C(NNC1CC(=O)N(c2ccccc2)C1=O)c1ccccc1Cl (centres undefined)	i	i	i	i	i	.	.
CCOc1ccc2ncc(C(=O)c3ccc(OC)cc3)c(N3CCN(CC)CC3)c2c1	i	i	i	i	i	.	.
CCN(CC)CCNc1ccnc2cc(Cl)ccc12	i	i	i	i	i	.	.
O=C(c1ccccc1O)N1N=C(C(F)(F)F)CC1(O)c1ccc([N+](=O)[O-])cc1 (centres undefined)	i	i	i	i	i	.	.
CC(=O)Nc1ccc(OCCCNC(=O)c2c(-c3ccccc3)noc2C)cc1	i	i	i	i	-8.6*	0	0
Cc1cccc(OCc2nn[nH]n2)c1C	i	i	i	i	i	.	.
CCCCN(CC)CCNC(=O)c1cc2c(-c3ccc(Cl)cc3)nn(C)c2s1	i	i	i	i	-8.9*	72*	57*
O=C(CNCCC1=CCCCC1)Nc1ccc(N2CCCCCC2)cc1	i	i	i	i	-10*	94*	92*
COc1ccc(NC(=O)CCCCCn2nnc3ccccc3c2=O)cc1	i	i	i	i	i	.	.
CCc1ccc(C)[n+](CC(=O)c2cccs2)c1	i	i	i	i	i	.	.
COc1cccc(C2SCC(=O)N2c2ccc(Br)cc2)c1OC (centres undefined)	i	i	i	i	-9.8*	91*	92*
Cc1cnc(C(=O)Nc2nccs2)cn1	i	i	i	i	i	.	.
c1ccc(-c2nc(N3CCCCCC3)nc(-n3ccnc3)n2)cc1	i	i	i	i	-8.7*	92*	61*
CN(C)S(=O)(=O)c1cccc(NC(=O)c2cc(=O)[nH]c3ccccc23)c1	i	i	i	i	i	.	.
COC(=O)c1ccc(CN2CCC(Oc3ccc(C(=O)N4CCCCC4)cc3)CC2)cc1	i	i	i	i	-9.9*	92*	80*
Cc1cc(N2CCCCC2)n2ncc(-c3ccccc3)c2n1	i	i	i	i	-8.1*	94*	87*
